Series [1] addresses Autotaxin (Bos taurus) (UniProt A1A4K5). Put plainly: Inhibition of ATX in fetal bovine serum using FS-3 as substrate at 10 uM after 2 hrs by fluorescence assay. The procedure, abridged:
(§1)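 ATX source: fetal bovine serum, mixed with compound in 0.1% BSA and 1 µM FS-3 in Tris-HCl pH 8.0 buffer (1 mM CaCl2, 1 mM MgCl2, 5 mM KCl, 140 mM NaCl). Fluorescence (485/530 nm) read before and after 2 h at 37 °C; pre-incubation value subtracted, normalized to vehicle as percent inhibition; triplicate wells, mean ± S.E.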

Series [2] has the same target. Kind of series: Inhibition of ATX in fetal bovine serum using FS-3 as substrate at 0.1 to 10 uM after 2 hrs by fluorescence assay. The procedure, abridged:
as §1

Series [3] is described as follows: Lipophilicity, Log P of the compound. It is filed as physicochemical. The note with it: octanol/water.
Series [4] has as its system Rattus norvegicus. Kind of series: Neuroprotective effect against transient cerebral ischemia-induced delayed neuronal death in Wistar rat hippocampal CA1 region assessed as decrease in GFAP accumulation at 180 ug/kg/5 days dosed through mini-osmotic pump measured after 5 days of occlusion for 8 mins by immunohistochemical staining relative to control. It is filed as functional, organism-based. The procedure, abridged: (§2)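 Male Wistar rats under halothane; compound (180 µg·kg−1·5 days−1) or 0.2% fatty-acid-free BSA vehicle given by subcutaneous pump implanted 35–60 min before ischemia. Vertebral arteries ligated, both carotids occluded 8 min at ~37.5 °C. On day 5, formalin perfusion and paraffin sections (6 µm) of hippocampal CA1 stained with HE or anti-GFAP.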

The test system of series [5] is Rattus norvegicus. Put plainly: Antinociceptive activity in Wistar rat assessed as somato-somatic C-reflex at 0.2 mg/kg, iv by electromyogram analysis relative to control. In kind it is functional. The procedure, abridged: (§3)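 Anesthetised adult male Wistar rats (310–370 g; pentobarbital 50 mg/kg ip); jugular vein catheter for iv dosing at 0.2 mg/kg, blood pressure and heart rate monitored, end-tidal CO2 kept near 3.0%. Reflex EMG evoked by single shocks, averaged over ~50 trials at 3-s intervals; response area expressed as percent of control size 0–15 min before injection; mean ± S.E.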

Series [6] has as its system Rattus norvegicus. Put plainly: Antinociceptive activity in Wistar rat assessed as reduction in somato-somatic C-reflex at 0.2 mg/kg, iv by electromyogram analysis relative to control. Also noted: dose 0.2 mg/kg. In kind it is functional, organism-based. The procedure, abridged: as §3
The subject of series [7] is Rattus norvegicus. Kind of series: Antinociceptive activity in Wistar rat assessed as reduction in A-reflex at 0.2 mg/kg, iv by electromyogram analysis relative to control. In kind it is functional, organism-based. Further details: dose 0.2 mg/kg. The procedure, abridged:
as §3

A further series addresses Autotaxin (Homo sapiens) (UniProt Q13822). Put plainly: Inhibition of ATX-mediated human MDA-MB-231 cell migration at 10 uM after 8 hrs by Cyto Fluor spectrophotometry relative to lysophosphatidyl choline. The procedure, abridged:
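Calcein-AM-stained MDA-MB-231 cells (4 × 10^5 cells/mL in DMEM with 0.1% fatty-acid-free BSA) placed in upper wells over 8-µm pore membranes; lower wells held 200 µM LPC plus 10 µM compound. Incubated 8 h at 37 °C; non-migrated cells wiped off, migrated-cell fluorescence read at 485/530 nm. Percent of LPC-only control; triplicate wells, ≥3 independent experiments.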

The test system of series [8] is Rattus norvegicus. Put plainly: Neuroprotective effect against transient cerebral ischemia-induced delayed neuronal death in Wistar rat hippocampal CA1 region assessed as reduction in pyknosis and shrinkage of cells at 180 ug/kg/5 days dosed through mini-osmotic pump measured after 5 days of occlusion for 8 mins by hematoxylin/eosin based staining relative to control. In kind it is functional, organism-based. The procedure, abridged: as §2

Series [9] is filed under the species Rattus norvegicus. Kind of series: Ratio of natural cPA effective dose to compound effective dose for antinociceptive activity in Wistar rat assessed as reduction in somato-somatic C-reflex. In kind it is functional.

Active and inactive are the calls of the source. No cut-off for these calls is given here.

As usually defined, the inhibition is the relative decrease from the control value, in per cent. By logP is commonly meant a log measure of how a compound divides between an organic and an aqueous phase. A low value points to lower lipophilicity.

With `CCCCCC/C=C\CCCCCCCC(=O)OC[C@@H]1CSP(=O)(O)O1`, the inhibition at Autotaxin (Bos taurus) [1] was determined as 40%.

Regarding `CCCCCC/C=C\CCCCCCCC(=O)OC[C@H]1CSP(=O)(O)O1`, the inhibition result at Autotaxin (Bos taurus) [2] was “Active”.

In series [3], `CCCCCC/C=C\CCCCCCCC(=O)OCC1CSP(=O)(O)O1.CCN(CC)CC` (racemic) displayed a logP of 5.96. Further, the outcome with Rattus norvegicus [4], in the series on Rattus norvegicus [6] and in the series with Rattus norvegicus [8] was Active. Also, in the series with Rattus norvegicus [5], the Activity turned out to be 87%. Besides, the result in the series with Rattus norvegicus [7] was inactive. Also, at Autotaxin (Homo sapiens), the inhibition is more than 40%.

For `CCCCCC/C=C\CCCCCCCC(=O)OCC1COP(=O)([O-])C1.[Na+]` (racemic), in the series listed under Rattus norvegicus [9], the “fold change (FC)” value was determined as 10. Moreover, the Activity in the series with Rattus norvegicus [5] amounted to 83%. Further, the inhibition result on Autotaxin (Bos taurus) [2] is “Active”.

`CCCCCCCC/C=C\CCCCCCCC(=O)OCC1CSP(=O)(O)O1` (racemic) had an inhibition on Autotaxin (Homo sapiens) of more than 40%.

`CCCCCCCCCCCCCCCC(=O)OCC1CSP(=O)(O)O1` (racemic): the inhibition at Autotaxin (Homo sapiens) was more than 40%.

In the case of `CCCCCCCCCCCCCCCCCC(=O)OCC1CSP(=O)(O)O1` (racemic), the inhibition at Autotaxin (Homo sapiens) was more than 40%.

The record behind these values is ChEMBL document CHEMBL2021869, “Pharmacological evaluation of a novel cyclic phosphatidic acid derivative 3-S-cyclic phosphatidic acid (3-S-cPA)” (Bioorg Med Chem, 2012).
